Data on 16 molecules can be found in ChEMBL document CHEMBL1944565, “Exploration of α-aminophosphonate N-derivatives as novel, potent and selective inhibitors of protein tyrosine phosphatases” (Eur J Med Chem, 2012).

SMILES strings stand for the structures. pIC50: −log10 of the molar value. A value given as a limit tells only on which side of the number the result lay.

The target of assay [1] is T1, Tyrosine-protein phosphatase non-receptor type 1 (Homo sapiens, UniProt P18031).
T1 sequence (P18031 whole entry): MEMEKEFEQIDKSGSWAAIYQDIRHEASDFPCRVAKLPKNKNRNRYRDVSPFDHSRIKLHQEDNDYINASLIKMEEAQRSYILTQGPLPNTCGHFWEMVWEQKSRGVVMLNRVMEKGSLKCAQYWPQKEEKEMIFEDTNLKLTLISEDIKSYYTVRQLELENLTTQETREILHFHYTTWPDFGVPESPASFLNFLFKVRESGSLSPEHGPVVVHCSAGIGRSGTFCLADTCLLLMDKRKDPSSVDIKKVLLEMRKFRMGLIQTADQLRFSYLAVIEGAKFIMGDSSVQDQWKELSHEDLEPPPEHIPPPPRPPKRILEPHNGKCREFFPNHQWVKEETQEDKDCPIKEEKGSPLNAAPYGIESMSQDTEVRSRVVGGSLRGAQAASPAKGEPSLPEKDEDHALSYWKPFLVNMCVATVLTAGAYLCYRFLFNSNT
The assay is described as follows: Inhibition of human PTP1B using p-nitrophenol phosphate as substrate incubated for 35 mins prior to substrate addition measured after 30 mins by spectrophotometry. The method in brief: (§1)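 Recombinant human phosphatase, expressed and purified, in 20 mM MOPS pH 7.2 with 50 mM NaCl. Preincubated with inhibitor at various concentrations for 35 min at 37 °C. p-NPP (0.1 M stock) added and reaction run about 30 min, then stopped with 2 M NaOH.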

In assay [2] the target is Tyrosine-protein phosphatase non-receptor type 6 (Homo sapiens, UniProt P29350). The assay is described as follows: Inhibition of human SHP1 using p-nitrophenol phosphate as substrate incubated for 35 mins prior to substrate addition measured after 30 mins by spectrophotometry. A digest of the protocol:
as §1

The target in assay [3] is T2, Tyrosine-protein phosphatase non-receptor type 9 (Homo sapiens, UniProt P43378).
T2 sequence (P43378 whole entry): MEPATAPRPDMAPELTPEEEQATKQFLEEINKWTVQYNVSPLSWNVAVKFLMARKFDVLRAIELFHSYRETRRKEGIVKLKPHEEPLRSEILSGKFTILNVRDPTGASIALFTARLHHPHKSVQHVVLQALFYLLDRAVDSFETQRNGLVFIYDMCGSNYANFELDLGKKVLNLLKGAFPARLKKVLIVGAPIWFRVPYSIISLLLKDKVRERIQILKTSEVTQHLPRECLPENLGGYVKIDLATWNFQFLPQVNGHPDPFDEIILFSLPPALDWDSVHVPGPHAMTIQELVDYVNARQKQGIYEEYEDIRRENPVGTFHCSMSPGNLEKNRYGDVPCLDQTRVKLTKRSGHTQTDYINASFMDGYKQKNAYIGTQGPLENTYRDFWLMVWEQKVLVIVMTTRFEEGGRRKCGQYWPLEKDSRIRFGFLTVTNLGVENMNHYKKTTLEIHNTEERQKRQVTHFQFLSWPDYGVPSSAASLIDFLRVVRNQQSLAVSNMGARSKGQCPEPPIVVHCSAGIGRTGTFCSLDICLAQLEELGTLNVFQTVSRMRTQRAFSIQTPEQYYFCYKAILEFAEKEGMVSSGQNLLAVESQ
The assay is described as follows: Inhibition of human PTP-MEG2 using p-nitrophenol phosphate as substrate incubated for 35 mins prior to substrate addition measured after 30 mins by spectrophotometry. A digest of the protocol:
as §1

The target of assay [4] is T3, Tyrosine-protein phosphatase non-receptor type 2 (Homo sapiens, UniProt P17706).
T3 sequence (P17706 whole entry): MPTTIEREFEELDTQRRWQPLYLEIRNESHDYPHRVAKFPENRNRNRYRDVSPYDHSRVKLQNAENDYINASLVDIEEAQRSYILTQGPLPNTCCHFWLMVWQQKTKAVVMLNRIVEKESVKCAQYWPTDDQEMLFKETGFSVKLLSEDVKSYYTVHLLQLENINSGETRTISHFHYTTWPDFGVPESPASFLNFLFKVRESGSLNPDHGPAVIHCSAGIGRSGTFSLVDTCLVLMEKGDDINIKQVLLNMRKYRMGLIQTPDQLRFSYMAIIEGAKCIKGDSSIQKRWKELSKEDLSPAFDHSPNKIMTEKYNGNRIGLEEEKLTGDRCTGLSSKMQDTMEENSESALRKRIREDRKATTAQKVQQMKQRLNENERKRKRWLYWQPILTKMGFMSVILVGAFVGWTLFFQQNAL
The assay is described as follows: Inhibition of human TCPTP using p-nitrophenol phosphate as substrate incubated for 35 mins prior to substrate addition measured after 30 mins by spectrophotometry. A digest of the protocol:
as §1

Assay [5] addresses T4, Tyrosine-protein phosphatase non-receptor type 11 (Homo sapiens, UniProt Q06124).
T4 sequence (Q06124 whole entry): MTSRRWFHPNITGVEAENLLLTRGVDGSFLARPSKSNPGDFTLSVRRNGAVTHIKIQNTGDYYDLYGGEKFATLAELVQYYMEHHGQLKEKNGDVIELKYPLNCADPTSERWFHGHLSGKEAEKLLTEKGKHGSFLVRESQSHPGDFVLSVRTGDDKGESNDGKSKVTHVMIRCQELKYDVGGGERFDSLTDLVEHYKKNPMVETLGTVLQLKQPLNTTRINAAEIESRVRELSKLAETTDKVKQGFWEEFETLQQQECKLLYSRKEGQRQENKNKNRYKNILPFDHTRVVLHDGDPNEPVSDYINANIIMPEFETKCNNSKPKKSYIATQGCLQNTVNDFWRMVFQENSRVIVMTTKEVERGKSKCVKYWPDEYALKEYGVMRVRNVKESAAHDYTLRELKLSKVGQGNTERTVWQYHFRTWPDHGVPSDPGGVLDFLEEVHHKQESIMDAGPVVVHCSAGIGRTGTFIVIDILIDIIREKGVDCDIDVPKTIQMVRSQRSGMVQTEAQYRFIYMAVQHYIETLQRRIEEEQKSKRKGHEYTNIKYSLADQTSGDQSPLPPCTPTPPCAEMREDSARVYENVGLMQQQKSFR
The assay is described as follows: Inhibition of human SHP2 using p-nitrophenol phosphate as substrate incubated for 35 mins prior to substrate addition measured after 30 mins by spectrophotometry. A digest of the protocol:
as §1

Assay [6] has as its target T5, Tyrosine-protein phosphatase non-receptor type 9 (Homo sapiens) (UniProt P43378).
T5 sequence (whole entry): T2 sequence (P43378 whole entry)

For assay [7], the target named is T6, Tyrosine-protein phosphatase non-receptor type 1 (Homo sapiens) (UniProt P18031).
T6 sequence (whole entry): T1 sequence (P18031 whole entry)

Tyrosine-protein phosphatase non-receptor type 6, sequence (P29350 whole entry): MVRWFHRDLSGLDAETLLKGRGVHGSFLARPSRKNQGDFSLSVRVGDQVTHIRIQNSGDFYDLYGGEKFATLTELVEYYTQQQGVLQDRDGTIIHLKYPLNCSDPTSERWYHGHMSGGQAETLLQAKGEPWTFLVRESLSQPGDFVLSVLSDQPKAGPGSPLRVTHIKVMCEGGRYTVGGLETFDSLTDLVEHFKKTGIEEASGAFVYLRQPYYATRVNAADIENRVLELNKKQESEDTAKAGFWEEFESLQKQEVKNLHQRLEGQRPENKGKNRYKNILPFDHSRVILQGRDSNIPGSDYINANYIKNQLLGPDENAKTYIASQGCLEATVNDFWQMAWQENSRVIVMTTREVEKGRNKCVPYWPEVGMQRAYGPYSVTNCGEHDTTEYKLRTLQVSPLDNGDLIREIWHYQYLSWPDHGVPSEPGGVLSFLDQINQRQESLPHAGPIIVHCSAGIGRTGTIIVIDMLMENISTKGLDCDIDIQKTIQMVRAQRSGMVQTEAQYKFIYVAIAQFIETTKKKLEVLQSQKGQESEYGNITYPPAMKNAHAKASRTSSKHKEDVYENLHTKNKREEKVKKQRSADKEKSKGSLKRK

As a reminder, the pIC50 is the IC50 on a negative log10 scale, so that one unit is a factor of ten. Take `CCOP(=O)(OCC)[C@H](Nc1ccc(Cl)cc1)c1ccccc1O`: the pIC50 is 3.43 in assay [1]; less than 2.00 in assay [2]; 3.46 in assay [3]; 3.20 in assay [4]; less than 2.00 in assay [5].

With `CCOP(=O)(O)C(N[C@@H](Cc1cnc[nH]1)C(=O)O)c1ccccc1O` (some centres not stated), the pIC50 in assay [1] was 3.48; in assay [2], 3.78; in assay [3] it was less than 2.00; in assay [4], 3.75; in assay [5], 3.68.

Regarding `CCOP(=O)(O)C(N[C@@H](CO)C(=O)O)c1ccccc1O` (some centres not stated), in assay [6], the Kic is 102 µM. Besides, the pIC50 in assay [1] is 3.87; in assay [2], 3.89; in assay [3], 4.16; in assay [4] it was 3.91; in assay [5] it was 3.72.

Consider `CCOP(=O)(O)C(NCCCNC(c1ccccc1O)P(=O)(O)OCC)c1ccccc1O` (configuration not stated), for which the pIC50 in assay [1], in assay [2], in assay [3], in assay [4] and in assay [5] was less than 2.00 in each case.

With `CCOP(=O)(OCC)[C@H](Nc1ccccc1Cl)c1ccccc1O`, the pIC50 in assay [1] is 3.86; in assay [2] it was less than 2.00; in assay [3], 3.84; in assay [4] it was 3.75; in assay [5] it was less than 2.00.

For `CCOP(=O)(O)C(N[C@@H](C)C(=O)O)c1ccccc1O` (some centres not stated), the pIC50 in assay [1], in assay [2], in assay [3], in assay [4] and in assay [5] was less than 2.00 throughout.

As to `CCOP(=O)(O)C(NCC(=O)O)c1ccccc1O` (configuration not stated), the pIC50 in assay [1], in assay [2], in assay [3], in assay [4] and in assay [5] was less than 2.00 each time.

`CCOP(=O)(O)C(N[C@@H](CS)C(=O)O)c1ccccc1O` (some centres not stated): the pIC50 in assay [1], in assay [2], in assay [3], in assay [4] and in assay [5] was less than 2.00 throughout.

For `CCOP(=O)(OCC)[C@H](Nc1ccc([N+](=O)[O-])cc1)c1ccccc1O`, the pIC50 was 3.66 in assay [1]; less than 2.00 in assay [2]; 3.54 in assay [3]; 3.62 in assay [4]; less than 2.00 in assay [5].

As to `CCOP(=O)(O)C(N[C@@H](Cc1ccc(O)cc1)C(=O)O)c1ccccc1O` (some centres not stated), the pIC50 in assay [1], in assay [2], in assay [3], in assay [4] and in assay [5] was less than 2.00 in each case.

Take `CCOP(=O)(O)C(N[C@H](C(=O)O)[C@@H](C)O)c1ccccc1O` (some centres not stated): the pIC50 in assay [1], in assay [2], in assay [3], in assay [4] and in assay [5] was less than 2.00 in each case.

In the case of `CCOP(=O)(OCC)[C@H](Nc1ccc(Br)cc1)c1ccccc1O`, the pIC50 is 4.04 in assay [1]; less than 2.00 in assay [2]; 3.76 in assay [3]; 4.29 in assay [4]; less than 2.00 in assay [5]. Besides, the Kic in assay [7] amounted to 96.3 µM.

For `CCOP(=O)(O)C(NCCCCCCNC(c1ccccc1O)P(=O)(O)OCC)c1ccccc1O` (configuration not stated), the pIC50 in assay [1], in assay [2], in assay [3], in assay [4] and in assay [5] was less than 2.00 throughout.

With `CCOP(=O)(O)C(N[C@@H](Cc1ccccc1)C(=O)O)c1ccccc1O` (some centres not stated), the pIC50 in assay [1], in assay [2], in assay [3], in assay [4] and in assay [5] was less than 2.00 in each case.

As for `CCOP(=O)(O)C(N[C@@H](Cc1c[nH]c2ccccc12)C(=O)O)c1ccccc1O` (some centres not stated), the pIC50 in assay [1], in assay [2], in assay [3], in assay [4] and in assay [5] was less than 2.00 each time.

Regarding `CCOP(=O)(O)C(NCCNC(c1ccccc1O)P(=O)(O)OCC)c1ccccc1O` (configuration not stated), the pIC50 in assay [1], in assay [2], in assay [3], in assay [4] and in assay [5] was less than 2.00 in each case.
